Calls of active or inactive are those of the source. The rule behind the calls is not given here.

4 compounds from ChEMBL document CHEMBL1158613, “Novel trivalent anti-influenza reagent” (Bioorg Med Chem Lett, 2010) can be followed below.

The subject of series [1] is Influenza A virus. Kind of series: Inhibition of Influenza A/PR/8/1934 (H1N1)-induced hemagglutinination of chicken RBC. Format: functional, organism-based. Conditions: A/Puerto Rico/8/1934(H1N1).
Series [2] is described as follows: Aqueous solubility of the compound. The series is classed as physicochemical. The following applies: buffer.
Series [3] has as its system Influenza A virus. Kind of series: Antiviral activity against Influenza A/PR/8/1934 (H1N1) infected in MDCK cells assessed as viral plaque formation at 35 degC relative to control. Format: functional, A/Puerto Rico/8/1934(H1N1). In short, it runs like this: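 Plaque reduction assay in MDCK cells with A/PR/8/1934 (H1N1), with compound at 400 μM present during virus adsorption at 35 °C. The plaque count is given as a percentage of plaques in the virus-only control, and uninoculated cells were the blank. A single concentration was tested.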

The test system of series [4] is Influenza A virus. Kind of series: Antiviral activity against Influenza A/PR/8/1934 (H1N1) infected in MDCK cells assessed as of viral plaque formation at 4 degC relative to control. The series is classed as functional, A/Puerto Rico/8/1934(H1N1). In short, it runs like this:
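Plaque reduction assay in MDCK cells infected with A/PR/8/1934 (H1N1), with compound at 400 μM during virus adsorption at 4 °C. Plaques were counted and expressed as a percentage of the virus-only control. Uninoculated cells served as the no-virus control. Single concentration only, with no dose range.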

As to `CC(=O)N[C@H]1[C@@H]([C@@H](O)[C@H](O)CO)O[C@](O[C@H]2[C@@H](O)[C@@H](CO)O[C@@H](O[C@H]3[C@@H](O)[C@@H](O)[C@H](OCCCCCCNC(=O)CCC(N)C(=O)NCCOCCOCCC(=O)Nc4ccc(C(c5ccc(NC(=O)CCOCCOCCNC(=O)C(N)CCC(=O)NCCCCCCO[C@@H]6O[C@H](CO)[C@@H](O[C@@H]7O[C@H](CO)[C@H](O)[C@H](O[C@@]8(C(=O)O)C[C@H](O)[C@@H](NC(C)=O)[C@@H]([C@@H](O)[C@H](O)CO)O8)[C@H]7O)[C@@H](O)[C@H]6O)cc5)c5ccc(NC(=O)CCOCCOCCNC(=O)C(N)CCC(=O)NCCCCCCO[C@@H]6O[C@H](CO)[C@@H](O[C@@H]7O[C@H](CO)[C@H](O)[C@H](O[C@@]8(C(=O)O)C[C@H](O)[C@@H](NC(C)=O)[C@@H]([C@@H](O)[C@H](O)CO)O8)[C@H]7O)[C@@H](O)[C@H]6O)cc5)cc4)O[C@@H]3CO)[C@@H]2O)(C(=O)O)C[C@@H]1O` (some centres undefined), the inhibition result with Influenza A virus [1] is “inactive”. The solubility result in series [2] is on record as “Soluble”. The Activity in the series on Influenza A virus [3] worked out at 56.6%; in the series on Influenza A virus [4], 67.2%.
As for `NC(CCC(=O)NCCCCCCO[C@@H]1O[C@H](CO)[C@@H](O[C@@H]2O[C@H](CO)[C@H](O)[C@H](O)[C@H]2O)[C@@H](O)[C@H]1O)C(=O)NCCOCCOCCOc1ccc(C(c2ccc(OCCOCCOCCNC(=O)C(N)CCC(=O)NCCCCCCO[C@@H]3O[C@H](CO)[C@@H](O[C@@H]4O[C@H](CO)[C@H](O)[C@H](O)[C@H]4O)[C@@H](O)[C@H]3O)cc2)c2ccc(OCCOCCOCCNC(=O)C(N)CCC(=O)NCCCCCCO[C@@H]3O[C@H](CO)[C@@H](O[C@@H]4O[C@H](CO)[C@H](O)[C@H](O)[C@H]4O)[C@@H](O)[C@H]3O)cc2)cc1` (some centres undefined), the solubility result in series [2] is “Soluble”. Also, the Activity in the series on Influenza A virus [3] is given as 77.1%; in the series with Influenza A virus [4], 72.4%.
As for `NC(CCC(=O)NCCCCCCO[C@@H]1O[C@H](CO)[C@@H](O[C@@H]2O[C@H](CO)[C@H](O)[C@H](O)[C@H]2O)[C@@H](O)[C@H]1O)C(=O)NCCOCCOCCC(=O)Nc1ccc(C(c2ccc(NC(=O)CCOCCOCCNC(=O)C(N)CCC(=O)NCCCCCCO[C@@H]3O[C@H](CO)[C@@H](O[C@@H]4O[C@H](CO)[C@H](O)[C@H](O)[C@H]4O)[C@@H](O)[C@H]3O)cc2)c2ccc(NC(=O)CCOCCOCCNC(=O)C(N)CCC(=O)NCCCCCCO[C@@H]3O[C@H](CO)[C@@H](O[C@@H]4O[C@H](CO)[C@H](O)[C@H](O)[C@H]4O)[C@@H](O)[C@H]3O)cc2)cc1` (some centres undefined), the solubility result in series [2] was “Soluble”. Besides, the Activity in the series on Influenza A virus [3] and with Influenza A virus [4] was 100% in each case.
Regarding `CC(=O)N[C@H]1[C@@H]([C@@H](O)[C@H](O)CO)O[C@](O[C@H]2[C@@H](O)[C@@H](CO)O[C@@H](O[C@H]3[C@@H](O)[C@@H](O)[C@H](OCCCCCCNC(=O)CCC(N)C(=O)NCCOCCOCCOc4ccc(C(c5ccc(OCCOCCOCCNC(=O)C(N)CCC(=O)NCCCCCCO[C@@H]6O[C@H](CO)[C@@H](O[C@@H]7O[C@H](CO)[C@H](O)[C@H](O[C@@]8(C(=O)O)C[C@H](O)[C@@H](NC(C)=O)[C@@H]([C@@H](O)[C@H](O)CO)O8)[C@H]7O)[C@@H](O)[C@H]6O)cc5)c5ccc(OCCOCCOCCNC(=O)C(N)CCC(=O)NCCCCCCO[C@@H]6O[C@H](CO)[C@@H](O[C@@H]7O[C@H](CO)[C@H](O)[C@H](O[C@@]8(C(=O)O)C[C@H](O)[C@@H](NC(C)=O)[C@@H]([C@@H](O)[C@H](O)CO)O8)[C@H]7O)[C@@H](O)[C@H]6O)cc5)cc4)O[C@@H]3CO)[C@@H]2O)(C(=O)O)C[C@@H]1O` (some centres undefined), the inhibition entry in the series with Influenza A virus [1] is “inactive”. Moreover, the solubility entry in series [2] was “Soluble”. Besides, the Activity in the series on Influenza A virus [3] worked out at 45.6%; in the series on Influenza A virus [4], 15.5%.
